Source: ChEMBL document CHEMBL3098105, “7,7'-Diazaindirubin--a small molecule inhibitor of casein kinase 2 in vitro and in cells” (Bioorg Med Chem, 2014)

What was measured:
[1] = target: Dual specificity mitogen-activated protein kinase kinase 1 (Homo sapiens) (UniProt Q02750); assay: Inhibition of human MEK1 assessed as residual activity at 1 uM relative to control
[2] = target: Serine/threonine-protein kinase STK11 (Homo sapiens) (UniProt Q15831); assay: Inhibition of human LKB1 assessed as residual activity at 1 uM relative to control
[3] = target: RAC-gamma serine/threonine-protein kinase (Homo sapiens) (UniProt Q9Y243); assay: Inhibition of human PKBgamma assessed as residual activity at 1 uM relative to control
Chain of RAC-gamma serine/threonine-protein kinase (Homo sapiens) (Q9Y243 whole entry): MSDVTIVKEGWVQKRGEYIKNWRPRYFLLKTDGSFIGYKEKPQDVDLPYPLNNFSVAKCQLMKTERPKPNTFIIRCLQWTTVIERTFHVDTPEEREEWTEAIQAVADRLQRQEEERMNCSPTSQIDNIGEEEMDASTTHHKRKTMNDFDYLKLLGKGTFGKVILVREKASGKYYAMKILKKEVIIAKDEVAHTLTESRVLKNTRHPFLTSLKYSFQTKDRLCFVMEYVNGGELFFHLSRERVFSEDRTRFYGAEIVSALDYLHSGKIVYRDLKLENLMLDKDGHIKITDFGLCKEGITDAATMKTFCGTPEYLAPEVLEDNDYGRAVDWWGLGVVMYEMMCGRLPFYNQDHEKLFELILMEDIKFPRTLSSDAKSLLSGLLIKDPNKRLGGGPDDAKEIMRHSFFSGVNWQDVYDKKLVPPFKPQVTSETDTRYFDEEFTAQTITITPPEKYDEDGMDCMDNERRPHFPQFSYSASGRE

[4] = target: Cyclin-dependent kinase 1/cyclin B1 (Homo sapiens) (UniProt P06493+P14635); assay: Inhibition of CDK1/CycB1 (unknown origin) assessed as residual activity at 1 uM relative to control; type: protein-complex assay
[5] = target: T1, Cyclin-dependent kinase 5/CDK5 activator 1 (Homo sapiens) (UniProt Q00535+Q15078); assay: Inhibition of CDK5/p35NCK (unknown origin) assessed as residual activity at 10 uM relative to control; type: protein-complex assay
T1 sequence (Q00535 whole entry): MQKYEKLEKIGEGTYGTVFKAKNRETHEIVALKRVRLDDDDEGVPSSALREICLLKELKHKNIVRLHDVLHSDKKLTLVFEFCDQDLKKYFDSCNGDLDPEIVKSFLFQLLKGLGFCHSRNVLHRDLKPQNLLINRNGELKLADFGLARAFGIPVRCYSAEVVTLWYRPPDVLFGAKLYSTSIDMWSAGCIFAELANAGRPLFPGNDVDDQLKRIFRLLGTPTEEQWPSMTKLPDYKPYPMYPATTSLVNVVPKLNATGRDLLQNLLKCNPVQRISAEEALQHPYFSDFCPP
T1 sequence (Q15078 99-307 partner limits assumed): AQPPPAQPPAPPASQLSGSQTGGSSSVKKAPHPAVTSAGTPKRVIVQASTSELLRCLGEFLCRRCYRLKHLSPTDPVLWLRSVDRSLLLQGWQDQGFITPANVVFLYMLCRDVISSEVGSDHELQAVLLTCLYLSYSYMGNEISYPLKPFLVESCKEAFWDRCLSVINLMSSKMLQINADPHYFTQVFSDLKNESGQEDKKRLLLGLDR

786-0 = assay: Antiproliferative activity against human 786-0 cells after 3 days by sulforhodamine B assay; type: functional; conditions: 786-0, 72 h
Summary of the method: (§1)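 Tested in the NCI 60 cell line panel. GI50 is the concentration giving 50% inhibition of cell growth, and values are the mean of two series of tests.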

[6] = target: ALK tyrosine kinase receptor (Homo sapiens) (UniProt Q9UM73); assay: Inhibition of human ALK assessed as residual activity at 1 uM relative to control
MCF7 [7] = assay: Cell cycle arrest in human MCF7 cells assessed as accumulation at G2/M phase at 1 uM after 24 hrs using propidium iodide staining by FACS analysis (reference value: 22.13%); type: functional
[8] = target: Serine/threonine-protein kinase ULK3 (Homo sapiens) (UniProt Q6PHR2); assay: Inhibition of human ULK3 assessed as residual activity at 1 uM relative to control
Chain of Serine/threonine-protein kinase ULK3 (Homo sapiens) (Q6PHR2 whole entry): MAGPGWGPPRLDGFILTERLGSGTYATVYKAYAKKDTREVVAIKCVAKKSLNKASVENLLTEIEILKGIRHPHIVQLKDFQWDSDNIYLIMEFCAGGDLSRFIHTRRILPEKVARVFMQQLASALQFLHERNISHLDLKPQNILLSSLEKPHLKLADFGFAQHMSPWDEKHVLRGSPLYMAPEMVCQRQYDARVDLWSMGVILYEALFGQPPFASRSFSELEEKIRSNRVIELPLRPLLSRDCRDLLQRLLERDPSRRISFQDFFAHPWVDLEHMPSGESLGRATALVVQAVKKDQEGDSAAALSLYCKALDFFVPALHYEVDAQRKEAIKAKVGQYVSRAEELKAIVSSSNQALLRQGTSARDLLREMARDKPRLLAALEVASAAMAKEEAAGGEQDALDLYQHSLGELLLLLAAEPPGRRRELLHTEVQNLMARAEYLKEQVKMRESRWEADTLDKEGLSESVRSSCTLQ

[9] = target: Calcium/calmodulin-dependent protein kinase type II subunit delta (Homo sapiens) (UniProt Q13557); assay: Inhibition of human CaMK2delta assessed as residual activity at 1 uM relative to control
Chain of Calcium/calmodulin-dependent protein kinase type II subunit delta (Homo sapiens) (Q13557 whole entry): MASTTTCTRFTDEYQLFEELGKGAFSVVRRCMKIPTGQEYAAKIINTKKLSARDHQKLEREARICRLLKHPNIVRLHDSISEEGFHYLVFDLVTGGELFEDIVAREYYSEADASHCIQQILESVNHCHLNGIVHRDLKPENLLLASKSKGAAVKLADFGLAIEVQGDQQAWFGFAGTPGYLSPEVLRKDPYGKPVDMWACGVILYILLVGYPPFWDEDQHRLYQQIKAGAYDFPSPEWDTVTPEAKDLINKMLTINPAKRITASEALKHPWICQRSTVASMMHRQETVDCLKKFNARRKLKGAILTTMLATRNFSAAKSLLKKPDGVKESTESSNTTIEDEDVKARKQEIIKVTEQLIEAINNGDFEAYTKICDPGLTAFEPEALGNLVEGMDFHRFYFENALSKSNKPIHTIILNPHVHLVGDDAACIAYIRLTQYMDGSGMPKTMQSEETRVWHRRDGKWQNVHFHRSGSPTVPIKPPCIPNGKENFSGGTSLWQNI

[10] = target: Platelet-derived growth factor receptor alpha (Homo sapiens) (UniProt P16234); assay: Inhibition of human PDGFRalpha assessed as residual activity at 1 uM relative to control
Chain of Platelet-derived growth factor receptor alpha (Homo sapiens) (P16234 whole entry): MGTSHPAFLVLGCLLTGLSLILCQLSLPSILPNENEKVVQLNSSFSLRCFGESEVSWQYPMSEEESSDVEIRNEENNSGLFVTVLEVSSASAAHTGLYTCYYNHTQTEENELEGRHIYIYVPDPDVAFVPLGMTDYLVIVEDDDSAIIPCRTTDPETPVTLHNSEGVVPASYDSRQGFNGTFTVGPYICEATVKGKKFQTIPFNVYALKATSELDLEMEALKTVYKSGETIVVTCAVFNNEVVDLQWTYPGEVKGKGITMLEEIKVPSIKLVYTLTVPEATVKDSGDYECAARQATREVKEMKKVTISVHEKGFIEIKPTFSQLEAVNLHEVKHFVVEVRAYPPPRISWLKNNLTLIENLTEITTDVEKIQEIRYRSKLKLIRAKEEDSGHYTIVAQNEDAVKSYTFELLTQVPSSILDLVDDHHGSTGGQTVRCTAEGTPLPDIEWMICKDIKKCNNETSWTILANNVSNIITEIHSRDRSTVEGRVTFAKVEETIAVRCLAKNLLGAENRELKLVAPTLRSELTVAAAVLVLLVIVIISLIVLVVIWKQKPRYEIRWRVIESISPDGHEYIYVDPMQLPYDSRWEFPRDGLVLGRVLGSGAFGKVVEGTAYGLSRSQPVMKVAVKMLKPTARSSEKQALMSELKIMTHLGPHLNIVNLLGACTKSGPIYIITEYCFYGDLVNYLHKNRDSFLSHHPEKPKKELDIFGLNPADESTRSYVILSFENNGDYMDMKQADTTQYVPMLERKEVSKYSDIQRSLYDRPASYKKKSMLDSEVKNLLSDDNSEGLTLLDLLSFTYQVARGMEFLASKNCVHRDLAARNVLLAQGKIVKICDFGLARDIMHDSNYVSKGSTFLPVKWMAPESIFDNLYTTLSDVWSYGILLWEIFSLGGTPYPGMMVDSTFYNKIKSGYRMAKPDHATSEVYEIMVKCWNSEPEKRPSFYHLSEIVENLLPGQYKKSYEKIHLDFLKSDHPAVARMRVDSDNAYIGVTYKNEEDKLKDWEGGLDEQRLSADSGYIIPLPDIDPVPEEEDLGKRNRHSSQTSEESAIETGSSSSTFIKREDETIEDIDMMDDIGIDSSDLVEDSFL

[11] = target: Inhibitor of nuclear factor kappa-B kinase subunit alpha (Homo sapiens) (UniProt O15111); assay: Inhibition of human IKKalpha assessed as residual activity at 1 uM relative to control
[12] = target: Serine/threonine-protein kinase Nek11 (Homo sapiens) (UniProt Q8NG66); assay: Inhibition of human NEK11 assessed as residual activity at 1 uM relative to control
Chain of Serine/threonine-protein kinase Nek11 (Homo sapiens) (Q8NG66 whole entry): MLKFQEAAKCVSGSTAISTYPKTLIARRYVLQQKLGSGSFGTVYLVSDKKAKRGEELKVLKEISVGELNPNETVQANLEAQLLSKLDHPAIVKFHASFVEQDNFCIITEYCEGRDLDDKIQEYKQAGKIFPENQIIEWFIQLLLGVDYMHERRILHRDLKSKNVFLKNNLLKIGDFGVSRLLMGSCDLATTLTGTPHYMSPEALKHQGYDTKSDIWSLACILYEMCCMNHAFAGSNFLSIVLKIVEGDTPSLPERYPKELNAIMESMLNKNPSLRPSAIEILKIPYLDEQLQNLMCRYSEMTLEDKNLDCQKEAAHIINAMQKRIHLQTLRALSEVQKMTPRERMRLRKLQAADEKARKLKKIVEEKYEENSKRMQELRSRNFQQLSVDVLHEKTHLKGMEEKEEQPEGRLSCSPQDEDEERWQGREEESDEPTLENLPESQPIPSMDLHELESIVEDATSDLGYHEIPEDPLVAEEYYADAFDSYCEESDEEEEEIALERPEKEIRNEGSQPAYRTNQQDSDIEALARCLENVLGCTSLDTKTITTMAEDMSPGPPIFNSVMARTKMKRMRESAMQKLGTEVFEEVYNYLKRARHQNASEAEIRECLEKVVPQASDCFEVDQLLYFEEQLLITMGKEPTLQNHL

[13] = target: Tyrosine-protein kinase Fyn (Homo sapiens) (UniProt P06241); assay: Inhibition of human Fyn assessed as residual activity at 1 uM relative to control
MCF7 [14] = assay: Antiproliferative activity against human MCF7 cells after 3 days by SRB assay; type: functional, cell-based; conditions: MCF7, 72 h
Summary of the method: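 Cells grown at 37 °C, 5% CO2, with 10% heat-inactivated FBS: LXFL529L in RPMI 1640, MCF7 and HT29 in DMEM. Seeded, allowed 24 h growth, then exposed to the drug at various concentrations for 3 days in serum medium. Fixed with TCA for 1 h at 4 °C, stained with 0.4% SRB, eluted in 10 mM Tris pH 10.5, read at 570 nm as % T/C. IC50 taken from dose–response curves of at least three independent experiments.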

HCT-15 = assay: Antiproliferative activity against human HCT15 cells after 3 days by sulforhodamine B assay; type: functional; conditions: HCT-15, 72 h; summary of the method: as §1
[15] = target: Tyrosine-protein kinase HCK (Homo sapiens) (UniProt P08631); assay: Inhibition of human Hck assessed as residual activity at 1 uM relative to control
Chain of Tyrosine-protein kinase HCK (Homo sapiens) (P08631 2-526 limits assumed): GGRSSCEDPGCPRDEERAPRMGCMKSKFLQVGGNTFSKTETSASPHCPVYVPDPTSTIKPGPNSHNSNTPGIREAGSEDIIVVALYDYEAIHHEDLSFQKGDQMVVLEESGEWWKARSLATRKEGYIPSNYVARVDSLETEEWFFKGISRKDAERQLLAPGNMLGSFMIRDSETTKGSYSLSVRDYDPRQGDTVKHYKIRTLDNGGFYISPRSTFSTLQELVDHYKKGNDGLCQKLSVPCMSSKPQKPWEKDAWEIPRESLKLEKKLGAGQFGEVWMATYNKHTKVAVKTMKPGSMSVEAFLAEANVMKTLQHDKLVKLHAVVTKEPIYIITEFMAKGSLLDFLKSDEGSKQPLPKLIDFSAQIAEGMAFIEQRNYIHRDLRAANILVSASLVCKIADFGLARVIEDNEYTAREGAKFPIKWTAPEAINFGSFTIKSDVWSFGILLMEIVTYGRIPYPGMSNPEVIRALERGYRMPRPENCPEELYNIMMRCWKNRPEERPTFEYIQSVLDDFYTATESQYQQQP

[16] = target: T1, Cyclin-dependent kinase 5/CDK5 activator 1 (Homo sapiens); assay: Inhibition of CDK5/p35NCK (unknown origin) assessed as residual activity at 1 uM relative to control; type: protein-complex assay
[17] = target: Testis-specific serine/threonine-protein kinase 2 (Homo sapiens) (UniProt Q96PF2); assay: Inhibition of human TSSK2 assessed as residual activity at 1 uM relative to control
Chain of Testis-specific serine/threonine-protein kinase 2 (Homo sapiens) (Q96PF2 whole entry): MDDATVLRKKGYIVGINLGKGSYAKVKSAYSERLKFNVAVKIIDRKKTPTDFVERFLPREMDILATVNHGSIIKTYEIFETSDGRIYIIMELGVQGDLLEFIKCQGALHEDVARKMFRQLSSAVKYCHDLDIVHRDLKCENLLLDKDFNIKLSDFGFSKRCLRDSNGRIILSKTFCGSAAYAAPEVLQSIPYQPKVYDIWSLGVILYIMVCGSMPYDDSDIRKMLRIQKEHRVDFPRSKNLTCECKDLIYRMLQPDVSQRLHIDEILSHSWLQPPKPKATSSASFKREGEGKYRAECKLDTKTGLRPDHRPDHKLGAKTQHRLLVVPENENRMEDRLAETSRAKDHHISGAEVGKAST

[18] = target: Ephrin type-B receptor 1 (Homo sapiens) (UniProt P54762); assay: Inhibition of human EphB1 assessed as residual activity at 1 uM relative to control
A498 = assay: Antiproliferative activity against human A498 cells after 3 days by sulforhodamine B assay; type: functional; conditions: A498, 72 h; summary of the method: as §1
MCF7 [19] = assay: Cell cycle arrest in human MCF7 cells assessed as accumulation at sub-G1 phase at 0.25 uM after 24 hrs using propidium iodide staining by FACS analysis (reference value: 0.17%); type: functional
[20] = target: Serine/threonine-protein kinase Sgk3 (Homo sapiens) (UniProt Q96BR1); assay: Inhibition of human SGK3 assessed as residual activity at 1 uM relative to control
[21] = target: T2, Muscle, skeletal receptor tyrosine-protein kinase (Homo sapiens) (UniProt O15146); assay: Inhibition of MUSK (unknown origin) assessed as residual activity at 10 uM relative to control
T2 sequence (whole entry): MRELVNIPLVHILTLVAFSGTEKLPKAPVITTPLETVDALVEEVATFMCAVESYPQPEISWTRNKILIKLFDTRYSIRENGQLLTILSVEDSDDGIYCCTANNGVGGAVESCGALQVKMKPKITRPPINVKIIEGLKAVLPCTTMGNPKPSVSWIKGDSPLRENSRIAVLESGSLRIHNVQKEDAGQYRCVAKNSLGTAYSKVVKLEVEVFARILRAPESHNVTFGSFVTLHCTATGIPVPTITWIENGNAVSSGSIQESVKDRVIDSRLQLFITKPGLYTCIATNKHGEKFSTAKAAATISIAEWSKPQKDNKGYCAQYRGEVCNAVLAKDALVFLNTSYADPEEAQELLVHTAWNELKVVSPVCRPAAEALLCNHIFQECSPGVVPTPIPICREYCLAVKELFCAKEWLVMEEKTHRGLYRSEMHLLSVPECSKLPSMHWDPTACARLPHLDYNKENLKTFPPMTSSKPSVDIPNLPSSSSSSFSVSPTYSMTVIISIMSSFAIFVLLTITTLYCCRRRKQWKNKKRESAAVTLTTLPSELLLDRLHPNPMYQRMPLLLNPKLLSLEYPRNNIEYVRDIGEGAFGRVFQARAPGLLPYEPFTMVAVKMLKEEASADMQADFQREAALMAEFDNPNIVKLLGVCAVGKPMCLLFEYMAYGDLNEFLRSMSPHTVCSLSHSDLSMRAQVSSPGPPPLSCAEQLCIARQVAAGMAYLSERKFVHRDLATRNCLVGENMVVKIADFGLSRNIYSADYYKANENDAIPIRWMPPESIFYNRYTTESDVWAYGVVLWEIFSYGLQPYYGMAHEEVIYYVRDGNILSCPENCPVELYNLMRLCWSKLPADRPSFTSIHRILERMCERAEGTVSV

MCF7 [22] = assay: Antiproliferative activity against human MCF7 cells after 3 days by sulforhodamine B assay; type: functional; conditions: MCF7, 72 h; summary of the method: as §1
[23] = target: Rhodopsin kinase GRK7 (Homo sapiens) (UniProt Q8WTQ7); assay: Inhibition of human GRK7 assessed as residual activity at 1 uM relative to control

Chain of Dual specificity mitogen-activated protein kinase kinase 1 (Homo sapiens) (Q02750 whole entry): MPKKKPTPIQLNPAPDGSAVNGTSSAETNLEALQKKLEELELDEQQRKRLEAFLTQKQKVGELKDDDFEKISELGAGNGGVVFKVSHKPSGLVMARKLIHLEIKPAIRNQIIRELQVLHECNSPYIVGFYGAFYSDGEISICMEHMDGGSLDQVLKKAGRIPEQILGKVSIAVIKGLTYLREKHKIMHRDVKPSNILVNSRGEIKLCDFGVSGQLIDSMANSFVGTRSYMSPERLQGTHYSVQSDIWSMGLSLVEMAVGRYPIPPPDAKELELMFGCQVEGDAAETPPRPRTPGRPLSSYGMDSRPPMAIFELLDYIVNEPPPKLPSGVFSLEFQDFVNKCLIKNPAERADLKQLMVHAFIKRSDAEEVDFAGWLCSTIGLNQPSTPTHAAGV

Activity [1]: 96%
Activity [2]: 104%
Activity [3]: 126%
Activity [4]: 70%
Activity [5]: 104%
GI50 (786-0): 4190 nM
Activity [6]: 97%
Activity [8]: 100%
Activity [9]: 110%
Activity [10]: 96%
Activity [11]: 99%
Activity [12]: 73%
Activity [13]: 124%
IC50 (MCF7 [14]): 500 nM
GI50 (HCT-15): 575 nM
Activity [15]: 100%
Activity [16]: 106%
Activity [17]: 66%
Activity [18]: 114%
Activity [20]: 113%
Activity [21]: 98%
GI50 (MCF7 [22]): 1090 nM
Activity [23]: 96%
SMILES: O=C1Nc2ncccc2/C1=C1/Nc2ncccc2C1=O
Activity (MCF7 [7]): 22.63%
GI50 (A498): 1660 nM
Activity (MCF7 [19]): 0.17%
